From PubChem
Calb FLC: C. albicans growth inhibition with fluconazole, primary screen, CaCi-2 strain, Alamar Blue fluorescence; C. albicans CaCi-2 (fluconazole-resistant clinical isolate) + fluconazole, 48 h; 300,000 compounds, 0.57% hits; growth inhibition, % (no concentration beside the values);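 active means growth inhibition above about 58% in most replicates, limit read from the data, passing the limit was not always enough; inconclusive means exactly half the replicates above a set limit; inactive means most replicates below a set limit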;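 further: all wells also contain fluconazole at 8 µg/ml as a sub-toxic cotreatment; 0% = median of DMSO wells and 100% = median of geldanamycin control wells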
SKKanGAS inh: S. pyogenes SKKanGAS growth inhibitors in kanamycin, primary screen, streptokinase expression inhibitor project, SKKanGAS strain, BacTiter-Glo luminescence | AID 1662, 2009 | inhibition, % at 7.5 µM | 300,000 compounds, 1.3% hits | 6 h;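 active means mean replicate score, as percent of positive control median, at least 50; inconclusive means mean below 50 but one replicate at or above 50; inactive means mean and every replicate below 50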;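 further: strain carries kanamycin resistance gene driven by streptokinase promoter and grows in 40 µg/ml kanamycin; loss of luminescence reflects streptokinase promoter inhibition or plain growth inhibition; 0% = median of DMSO wells and 100% = positive control at its reference dose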
ASAP1 inh: inhibitors of human ASAP1 ArfGAP activity, primary screen, biochemical, fluorescence polarization; Arf-GAP with SH3 domain, ANK repeat and PH domain-containing protein 1 (Homo sapiens), …; inhibition, % at 16.5 µM; AID 624377, 2012; 360,000 compounds, 0.19% hits; ASAP1-stimulated ARF1 GTP hydrolysis, GDP FP detection; in the data active means inhibition above about 25%;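 further: 0% = vehicle with enzyme and substrate and 100% = no enzyme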
Target sequence (Q9ULH1 325-724 limits assumed): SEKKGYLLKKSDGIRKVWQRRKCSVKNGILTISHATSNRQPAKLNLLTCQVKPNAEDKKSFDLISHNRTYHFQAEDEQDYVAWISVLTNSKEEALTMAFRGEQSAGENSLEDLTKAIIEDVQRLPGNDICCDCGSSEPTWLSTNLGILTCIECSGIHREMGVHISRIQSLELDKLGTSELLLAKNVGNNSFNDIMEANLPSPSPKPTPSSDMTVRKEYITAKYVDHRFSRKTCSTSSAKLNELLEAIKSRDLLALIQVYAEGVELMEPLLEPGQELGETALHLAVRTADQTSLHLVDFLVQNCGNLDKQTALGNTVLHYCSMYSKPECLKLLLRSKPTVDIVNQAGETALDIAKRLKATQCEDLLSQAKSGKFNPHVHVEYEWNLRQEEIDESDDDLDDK
ARFGAP1 inhibitor: inhibitors of rat ARFGAP1 GAP activity, primary screen, biochemical, fluorescence polarization, GDP tracer; AID 651572, 2012; ADP-ribosylation factor GTPase-activating protein 1 (Rattus norvegicus), Q62848; Arfgap1-stimulated ARF1 GTP hydrolysis, GDP FP detection; inhibition, % at 16.5 µM; 360,000 compounds, 0.26% hits;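 active means inhibition above a per-plate limit, mean inhibition of low control wells plus 3 SD, cut at about 25% in these data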;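 further: 0% = DMSO wells with enzyme and 100% = wells lacking Arfgap1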
Target sequence (Q62848 1-136 limits assumed): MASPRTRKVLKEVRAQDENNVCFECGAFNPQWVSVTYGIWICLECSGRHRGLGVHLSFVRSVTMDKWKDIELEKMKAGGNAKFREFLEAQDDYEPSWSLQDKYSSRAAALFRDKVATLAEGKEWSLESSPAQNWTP
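Replicates: Single well per compound | Assay system: Truncated rat Arfgap1 GAP domain | Control set: No-Arfgap1 wells (100%) versus DMSO full-reaction wells (0%) | Times: Enzyme reaction 120 min at 25 °C after 20 min preincubation | Reagent: Human ARF1(Δ1-17)-GTP substrate | Measured by: Tracer-displacement fluorescence polarization with EDTA stop, 620/688 nm | Measure: Percent inhibition of Arfgap1-stimulated GTP hydrolysis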
sPLA2-III inh: human group III sPLA2 inhibitors, primary screen, biochemical, QFRET, BODIPY PC-A2 liposome substrate | 370,000 compounds, 0.56% hits | Group 3 secretory phospholipase A2 (Homo sapiens), Q9NZ20 | AID 743126, 2013 | QFRET BODIPY PC-A2 liposome hydrolysis, fluorescence | inhibition, % at 12.2 µM;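 active means inhibition above mean plus 3 SD of compounds lying within the high and low control bounds, cut at about 19% in these data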;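 further: 0% = median of test compound wells and 100% = no enzyme DMSO wells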
* = called active by the depositor; ? = inconclusive; · = not tested or not shown. Sampled rows, rich in hits. Any-hit rate of the full collection: about 2.3%.

SMILES	Calb FLC	SKKanGAS inh	ASAP1 inh	ARFGAP1 inhibitor	sPLA2-III inh
CCCn1c(=O)c(C(=O)Nc2cccc(C)n2)c(O)c2ccccc21	6.4	-7.8	13.4	1.7	-0.2
COC(=O)C1=CC[C@@H](NC(=O)OC(C)(C)C)[C@H](O)[C@H]1O[Si](C)(C)C(C)(C)C	·	·	·	·	-11.6
COC(=O)c1cc(S(=O)(=O)NCC2CCN(C(=O)C(=O)c3cc4ccccc4o3)CC2)cs1	·	·	-2.3	-6.0	1.6
COc1ccc(-c2nc(-c3cccs3)c(-c3cccs3)[nH]2)cc1O	3.8	60.8*	15.6	17.8	-17.4
c1ccc(COc2ccccc2CNC2CCCC2)cc1	-24.1	3.9	3.2	3.6	-6.3
COc1ccc(-c2nnc(-c3cccs3)o2)cc1OC	9.1	-7.4	-1.0	8.0	-1.2
Cc1c(CCC(=O)O)c(=O)oc2cc3occ(-c4ccc(F)cc4)c3cc12	-5.6	11.1	-0.6	2.4	-15.4
CCC1=NN(C(=O)c2cccc(Br)c2)C(O)(c2ccc(Br)cc2)C1 (centres undefined)	3.9	71.3*	3.9	-1.6	-6.4
CN(C)S(=O)(=O)Oc1cccc(C(=O)Nc2cccc(Cl)c2)c1	108.0*	-6.5	3.0	3.7	-41.5
CC12CC3(C)CC(C)(C1)CC(C(=O)NC1=NCCS1)(C2)C3	-4.2	84.4*	-4.3	7.5	4.5
O=C(CSc1nnc(-c2ccccn2)n1-c1ccccc1)c1ccc(Cl)c(Cl)c1	·	·	·	·	-36.9
COc1ccc(NC(=S)NC(=O)/C=C/c2cccs2)cc1	-8.0	-3.3	11.5	-1.6	6.1
C=CC(C)(C)c1c2occc2c(O)c2ccc(=O)oc12	·	·	-6.2	11.4	7.3
Cc1ccc(-c2cc(-c3cccc(F)c3)n[nH]2)c(O)c1	0.6	51.6*	11.6	15.9	-43.7
O=C(Cc1ccc(Cl)cc1)Nc1ccc(Br)cc1	41.8*	-2.9	14.3	14.4	3.2
COc1ccc(-c2cc3nnc(-c4ccccc4)nc3s2)cc1	-8.3	3.7	4.2	-7.0	4.6
CC(C)=C1C(=O)NN(c2ccc(F)c(Cl)c2)C1=O	101.3*	-1.4	-5.2	-0.7	-13.0
COc1ccc(/C=C2\CC3(OC(=O)C4CCCCC4)CCCN2C3)cc1 (centres undefined)	·	·	·	·	-1.6
COn1c(SC(C)C)nc2ccccc2c1=O	39.6	3.1	1.4	-5.0	-5.3
CCOC(=O)c1sc(NC(=O)c2cc(-c3ccccc3C)nc3ccccc23)c(C#N)c1C	?	51.2*	-3.4	-4.8	-0.9
COc1cc(OC)cc(C(C)c2ccc(C)cc2)c1 (centres undefined)	·	·	·	·	5.1
CC(C)(C)C1CC=C2C(C#N)=C(N)C(C#N)(C#N)C(c3cccs3)C2C1 (centres undefined)	-4.5	53.6*	·	·	·
COC(=O)c1ccc2nc(-c3ccco3)c(Cc3ccccc3OC)n2c1	·	·	-5.6	2.3	3.1
COc1ccc(-c2cc3ncnc(Cl)c3s2)cc1	12.5	54.1*	-0.8	-8.1	-5.1
CN1c2ccccc2C(C)(C)C12C=Nc1c(ccc3ccccc13)O2 (centres undefined)	37.9	104.8*	13.2	8.9	-0.7
SMILES	Calb FLC	SKKanGAS inh	ASAP1 inh	ARFGAP1 inhibitor	sPLA2-III inh
C=CCN1C(=O)[C@@H](CC(=O)NCCCOC)[C@]2(C(=O)OCC)CCCCC/C=C/12	·	·	·	·	-1.9
CCOc1ccc(Cl)cc1S(=O)(=O)n1cnc2cc(C)c(C)cc21	24.3	51.5*	0.8	0.8	4.6
Cc1ccc(/C=C2\SC(=S)N(CCCC(=O)Nc3ccccc3C(=O)O)C2=O)cc1	0.6	20.8	3.8	0.4	5.8
Cc1cc([N+](=O)[O-])cc(/C=N/n2c(C)nc3ccccc3c2=O)c1O	-1.5	71.6*	-10.1	1.2	1.5
CCOC(=O)C1=C(C)NC(=O)NC1c1ccc(N(C)C)cc1 (centres undefined)	-6.0	-8.5	5.0	-1.2	2.6
Cc1nn2c(COc3ccc(NC(=O)c4ccccc4Cl)cc3)nnc2c2ccccc12	2.0	87.1*	3.8	9.7	-4.5
O=C(N/N=C/c1cc2c3c(c1O)CCCN3CCC2)c1ccccc1O	108.1*	55.2*	7.8	16.7	6.2
COc1cc(Cc2cc(N)nc(N)n2)cc(OC)c1OC	-0.5	70.8*	7.2	0.0	6.7
O=C(Nc1ccc(Cl)cc1)Nc1nc(-c2ccccc2O)cs1	1.1	61.5*	7.0	5.1	-29.9
Cc1[nH]n(-c2ccccc2)c(=O)c1N=Nc1nccs1	-11.1	94.0*	-1.7	10.2	-5.6
C=CC(C)(C)c1c(O)c(CC=C(C)C)c(O)c2c(=O)c3ccc(O)c(O)c3oc12	83.6*	103.3*	·	·	·
COC(=O)[C@H](CC(C)C)N(Cc1cn(CC2CCCCC2)nn1)S(=O)(=O)c1ccc(F)cc1Br	·	·	·	·	3.9
CN1C2C=C3C(C#N)=C(N)C(C#N)(C#N)[C@@H](c4cccs4)C3C1CC2 (some centres undefined)	-3.7	0.7	-10.1	-2.0	-3.9
Oc1cccc(-c2nc3c4c(ncn3n2)-c2ccccc2CC42CCCC2)c1	21.0	106.1*	2.8	12.7	-8.8
FC(F)(F)c1cccc(CNC2c3ccccc3-c3ccccc32)c1	-17.0	74.9*	1.9	16.0	10.3
COc1ccc(CCNC(=O)c2cc3c(C)nn(-c4ccccc4)c3s2)cc1OC	·	·	·	·	-27.8
O=C(Nc1nnc(-c2ccc3c(c2)CCCC3)o1)C1CCCCC1	-4.9	81.4*	2.7	-5.1	6.3
CC(C)=CCC/C(C)=C/CNCC(=O)N1c2ccccc2[C@]2(C)C[C@@H]3C(=O)N(C/C=C(\C)CCC=C(C)C)CC(=O)N3[C@H]12	·	·	·	·	-2.9
Cc1ccccc1N=Nc1ccc(O)c2ncccc12	-9.1	105.1*	6.5	-7.7	1.4
c1ccc(COc2ccccc2CNC23CC4CC(CC(C4)C2)C3)cc1	94.9*	0.3	1.5	-6.2	-4.6
CC(C)Nc1nc(NC(C)C)nc(N(C)C(N)=O)n1	11.9	-0.5	15.6	13.4	3.4
CCn1c(=O)c(C(=O)Nc2nc3ccccc3[nH]2)c(O)c2ccccc21	-6.5	103.1*	8.6	4.2	8.2
O=C(Nc1cccc(-c2csc(Nc3ccc(Cl)cc3)n2)c1)c1cc([N+](=O)[O-])cc(C(F)(F)F)c1	-7.0	?	-1.9	5.2	4.3
COC(c1ccccc1)c1nnc(CCC(=O)NC2CCCCC2)o1 (centres undefined)	14.4	6.1	0.3	14.1	-1.9
